ChEMBL document CHEMBL1667797, “Synthesis and anticoagulant activity of a new series of 1,4-dihydropyridine derivatives” (2011)

Columns and labels:
Assay type in all cases: functional
Plasma [1] = experiment: Anticoagulant activity in human plasma assessed as prothrombin time index at 60 ug/ml relative to control
Outline: (§1)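 Citrated human donor plasma (2.5% sodium citrate, spun 5400 rpm at 4 °C for 20 min, kept at -70 °C). 90 µl plasma with 10 µl aqueous compound, incubated 10 min at 37 °C. Pre-incubated PT reagent (200 µl) added, clotting time recorded. Normal saline as control. PT index = sample PT/control PT. Mean of five trials.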

Plasma [2] = experiment: Anticoagulant activity in human plasma assessed as prothrombin time at 30 ug/ml; outline: as §1
Plasma [3] = experiment: Anticoagulant activity in human plasma assessed as activated partial […] time index at 60 ug/ml relative to control
Outline: (§2)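 Citrated plasma from healthy human donors (blood into 2.5% sodium citrate, spun 5400 rpm, 4 °C, 20 min, stored -70 °C). Plasma 90 µl plus 10 µl compound in water, 1 min at 37 °C. APTT reagent added, 5 min at 37 °C, then CaCl2 added. Clotting time read on a coagulometer. Saline control, heparin reference. Index = sample APTT/control APTT. Mean of five trials.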

Plasma [4] = experiment: Anticoagulant activity in human plasma assessed as activated partial […] time at 60 ug/ml; outline: as §2
Plasma [5] = experiment: Anticoagulant activity in human plasma assessed as activated partial […] time index at 30 ug/ml relative to control; outline: as §2
Plasma [6] = experiment: Anticoagulant activity in human plasma assessed as prothrombin time at 60 ug/ml; outline: as §1
Plasma [7] = experiment: Anticoagulant activity in human plasma assessed as activated partial […] time at 30 ug/ml; outline: as §2
Plasma [8] = experiment: Anticoagulant activity in human plasma assessed as prothrombin time index at 30 ug/ml relative to control; outline: as §1

| Structure (SMILES) | Ratio (Plasma [1]) | PT (Plasma [2]) | Ratio (Plasma [3]) | APTT (Plasma [4]) | Ratio (Plasma [5]) | PT (Plasma [6]) | APTT (Plasma [7]) | Ratio (Plasma [8]) |
| --- | --- | --- | --- | --- | --- | --- | --- | --- |
| CC1=C(C(=O)NNC(N)=S)C(c2ccco2)C(C(=O)NNC(N)=S)=C(C)N1 | 21.22 | 240.42 s | 27.47 | >1000 s | 19.78 | 420.21 s | 720.35 s | 12.14 |
| CC1=C(C(=O)NNC(N)=S)C(c2ccccc2)C(C(=O)NNC(N)=S)=C(C)N1 | 2.31 | – | 5.01 | 182.4 s | 2.4 | 45.8 s | 87.5 s | 0 |
| CC1=C(C(=O)NNC(N)=S)C(c2ccc(N(C)C)cc2)C(C(=O)NNC(N)=S)=C(C)N1 | 2.43 | 21.6 s | 13.18 | 480 s | 6.09 | 48.2 s | 221.8 s | 1.09 |
| CC1=C(C(=O)NNC(N)=S)C(c2ccc(Cl)cc2)C(C(=O)NNC(N)=S)=C(C)N1 | 1.24 | – | 5.5 | 200.4 s | 2.49 | 33.8 s | 90.7 s | 0 |
| COc1ccc(C2C(C(=O)NNC(N)=S)=C(C)NC(C)=C2C(=O)NNC(N)=S)cc1 | 4.71 | 45.7 s | 3.3 | 120.2 s | 1.85 | 93.4 s | 64.7 s | 2.03 |
| CC1=C(C(=O)NNC(N)=S)C(c2ccc([N+](=O)[O-])cc2)C(C(=O)NNC(N)=S)=C(C)N1 | 2.66 | 24.7 s | 19.82 | 721.8 s | 8.82 | 52.8 s | 321.2 s | – |
| CC1=C(C(=O)NNC(N)=S)C(c2ccc(O)cc2)C(C(=O)NNC(N)=S)=C(C)N1 | 3.5 | 45.6 s | 24.25 | 882.7 s | 11 | 70.8 s | 400.8 s | 2.3 |
